5HT1a ag – activates the human 5-HT1a serotonin receptor; CHO 5-HT1a Ga15 NFAT-bla reporter, FRET ratio; 0% basal, 100% maximal reference agonist; activation, % at 10 µM; P08908; actives 0.56% (n = 65,000);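 active = activation above the screen-wide mean activation plus 3 SD, cut at about 19% in these data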;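 note: 0% = DMSO wells and 100% = 5-CT at EC100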
S1P3 agonist – agonists of human S1P3 receptor. Q99500. actives 0.1% (n = 60,000). S1P3 NFAT-BLA reporter cells, agonism, FRET ratio; relative to 1 µM S1P, basal subtracted. activation, % at 4.5 µM. AID 373;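 active = activation above the screen-wide mean plus 3 SD, cut at about 4.5% in these data, passing the limit was not always enough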
Target sequence (Q99500 whole entry, looked up): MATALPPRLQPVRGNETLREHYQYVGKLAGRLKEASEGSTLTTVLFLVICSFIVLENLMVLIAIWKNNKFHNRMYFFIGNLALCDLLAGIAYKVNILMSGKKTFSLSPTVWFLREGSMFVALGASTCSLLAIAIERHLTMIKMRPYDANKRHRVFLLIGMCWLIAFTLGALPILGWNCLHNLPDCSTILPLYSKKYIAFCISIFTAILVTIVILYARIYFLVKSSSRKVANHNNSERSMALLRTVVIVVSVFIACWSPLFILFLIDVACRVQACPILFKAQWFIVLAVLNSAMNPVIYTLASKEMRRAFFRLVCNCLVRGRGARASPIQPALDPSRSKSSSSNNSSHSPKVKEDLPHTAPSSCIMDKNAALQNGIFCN
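material = human S1P3 NFAT-BLA reporter CHO cells | schedule = 4 h compound at 37 °C, 2 h substrate at RT | measured by = fluorescent BLA substrate, ex 405 nm, em 460/535 nm ratio | controls = 1 µM S1P reference | replication = primary once, confirmation triplicate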
HTR1E antagonist – antagonists of human 5-HT1E serotonin receptor; inhibition, % at 6 µM; P28566; actives 0.99% (n = 65,000); CHO 5-HT1E Ga15 NFAT-bla reporter, FRET, antagonist;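 active = inhibition above a set limit, the mean inhibition across every tested compound plus 3 SD, cut at about 29% in these data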;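 note: signal is the 460 over 535 nm emission ratio of beta-lactamase substrate; 0% = agonist plus DMSO wells and 100% = wells without agonist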
5-HT1A blocker – 5-HT1a (human) receptor antagonism; P08908; CHO 5-HT1a Ga15 NFAT-bla reporter, antagonist mode; inhibition, % at 10 µM; actives 0.68% (n = 62,000);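 active = inhibition above the mean of all tested compounds plus 3 SD, cut at about 43% in these data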;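 note: receptor stimulated by 5-CT agonist at 100 nM near EC80; beta-lactamase reporter measured by ratiometric fluorescence of a cleavable substrate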
5HT1E ag – agonists of human 5-HT1E serotonin receptor; P28566; CHO 5-HT1E Ga15 NFAT-bla reporter, FRET; 0% DMSO wells, 100% control agonist wells; activation, % at 6 µM; actives 0.69% (n = 65,000);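 active = activation above a set limit, the screen-wide mean activation plus 3 SD, cut at about 8.5% in these data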;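 note: 100% = positive control agonist at 1 µM giving full maximal response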
S1P1 ag pot – S1P1 (human) agonism or agonism potentiation | S1P1 CRE-bla cells, forskolin, beta-lactamase FRET, potentiator mode; S1P1 agonist co-added at EC20, 2 nM; 100% = saturating reference agonist, 0% = basal | activation, % at 9.5 µM | actives 0.57% (n = 56,000);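 active = activation above a cutoff set at the mean activation of all tested compounds plus 3 SD, cut at about 54% in these data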;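 note: forskolin at 4 µM as EC80 and the EC20 agonist is SEW2871; 100% = SEW2871 at its EC100 plus forskolin at EC80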
The depositor's hits bear a star; · = no result shown. An excerpt weighted towards active compounds, which were near 3% of everything screened.

SMILES	5HT1a ag	S1P3 agonist	HTR1E antagonist	5-HT1A blocker	5HT1E ag	S1P1 ag pot
Clc1ccc2c(c1)CNc1c(ncnc1N1CCOCC1)O2	-3	-1	3	-2	0	-13
Cn1c(C(=O)NCCCN2CCN(c3ccccc3F)CC2)cc2c(=O)[nH]c3ccccc3c21	18	-1	4	75*	25*	-24
O=C(CSc1ncnc2c1oc1ccccc12)N1CCCc2ccccc21	4	0	4	-15	0	65*
CC(C)c1ccc(OCc2nc(-c3ccccn3)no2)c(Br)c1	5	-2	-13	-20	1	86*
Nc1nc(-c2ccccc2)cc(-c2ccccc2O)n1	-1	0	-3	57*	0	-39
Cc1nn(C)c(C)c1S(=O)(=O)N(CC(=O)Nc1ccc2c(c1)OCO2)c1ccc(C(C)C)cc1	1	0	0	0	0	-2
COc1ccccc1Nc1nc(C2(C)CCC(=O)O2)cs1 (centres undefined)	0	0	1	21	-2	-6
CCC(=O)N1CCc2cc(S(=O)(=O)Nc3ccc4c(c3)OCCO4)ccc21	-1	·	8	7	-1	·
CCN=c1scc(-c2ccc3c(c2)NC(=O)CO3)n1N=C1CCCC1	-2	-1	1	-1	0	64*
Cc1ccc(-c2nn3c(C)nnc3s2)cc1NCc1c(F)cccc1Cl	0	-2	8	45*	2	·
O=C(OC(C(=O)NC1CCCC1)c1ccccc1F)c1ccco1 (centres undefined)	156*	0	-6	12	0	-16
CCOC(=O)N1CCN(c2ccc3nnnn3n2)CC1	-2	1	2	8	0	-13
CC(=O)c1cc(C)ccc1OC(=O)c1ccco1	-2	-2	3	4	0	0
COc1ccc(OCc2nc(C#N)c(N3CCN(c4ccc(OC)cc4)CC3)o2)cc1	-2	-2	7	52*	0	10
CCOc1ccccc1C(=O)N1CCN(c2cccc(Cl)c2)CC1	0	-1	70*	70*	1	-12
CCOc1cc(C(=O)CSc2nnc(CNc3ccc(Cl)cc3)o2)ccc1NC(=O)CC	-2	-1	58*	32	4	12
COc1cccc(C(=O)N(c2ccc(OC)cc2OC)C2C=CS(=O)(=O)C2)c1 (centres undefined)	-1	0	4	7	0	-6
CCC(c1nnnn1Cc1ccc2c(c1)OCO2)N1CCN(c2ccc(F)cc2)CC1 (centres undefined)	-2	-2	8	44*	-1	-7
CCOc1cc(C)c(S(=O)(=O)Nc2ccc(Cl)cn2)cc1C	-2	0	7	12	27*	26
Cc1cccc(C)c1OCC(O)CN (centres undefined)	-4	0	3	-3	24*	7
N#Cc1nc(COc2ccccc2)oc1N1CCC(Cc2ccccc2)CC1	-4	-1	2	49*	-1	8
Cc1ccccc1Cn1ccc(NC(=O)c2cc3nc(-c4ccco4)cc(C(F)(F)F)n3n2)n1	74*	0	-5	-15	2	-35
COc1ccc(OC)c(CNc2nc3ccccc3n2CCN2CCCCC2)c1	-1	-2	-1	29	0	3
CSc1nc2nc(-c3ccccc3)cc(C(F)(F)F)n2n1	0	-1	10	-4	1	·
CCOc1ccc(S(=O)(=O)Nc2ccc(Cl)cn2)c(C)c1C	0	-1	-3	14	-1	43
SMILES	5HT1a ag	S1P3 agonist	HTR1E antagonist	5-HT1A blocker	5HT1E ag	S1P1 ag pot
COc1ccccc1N1CCN(C(=O)C2CC=CCC2C(=O)O)CC1 (centres undefined)	7	-1	-2	27	49*	-9
COCC(=O)Nc1cccc(Br)c1	20*	1	-9	1	0	·
CCN(CC)c1nc(Nc2ccccc2)nc(Oc2ccc(=O)[nH]n2)n1	-4	-2	22	14	0	-15
CN1CCCC(OC(=O)c2cc(Cl)ccc2Cl)C1 (centres undefined)	1	-1	1	-3	13*	2
Oc1c(CN2CCCCC2)cc(Br)c2cccnc12	11	-2	41*	47*	1	15
N#CCSc1nc2cc(C(=O)N3CCCC3)ccc2c(=O)n1Cc1ccccc1	1	0	15	-12	1	-22
CCOc1cc(-c2nc(-c3ccc(OC)cc3)no2)cc(OCC)c1OCC	1	0	-12	-12	0	0
Cc1cc2nc(-c3ccc(NC(=O)C(C)C)cc3)oc2cc1C	-1	-2	-12	7	0	108*
Cc1ccc(SC/C(O)=C(\C#N)c2nc3ccccc3n2C)cc1	0	-1	-10	-29	0	-17
COCCOC(=O)c1[nH]c2c(c1C)C(=O)CC(c1cc(OC)ccc1OC)C2 (centres undefined)	0	-1	22	27	0	7
CCc1nn(C(C)C(=O)NCCN2CCN(c3cccc(C)c3C)CC2)c(=O)c2cc3occc3n12 (centres undefined)	11	0	-6	40	62*	19
C=Cn1ccnc1P(=S)(c1ccc2c(c1)c1ccccc1n2CC)c1nccn1C=C	0	·	-6	-4	0	·
CCOC(=O)c1c(CN2CCCCC2)oc2ccc(OC)cc12	21*	0	1	·	0	4
CC1=C(C)CS(=O)N(S(=O)(=O)c2ccc(Cl)cc2)C1 (centres undefined)	-4	-1	-1	47*	0	19
CCCCP(=O)(CCCC)c1ccccc1C(=O)O	252*	0	4	7	-1	-8
Cc1cccc(NC(=O)Nc2ccc(C#N)cc2)n1	-1	-2	32*	83*	0	68
COc1cccc(N2CC(O)=C(c3nc4ccccc4c(=O)[nH]3)C2=N)c1	-1	·	34*	16	-1	·
CCOc1ccc(-c2nc(-c3ccncc3)no2)cc1OCC	0	54*	-5	4	0	111*
O=C(CSc1nnc(Cc2cccs2)n1Cc1ccco1)Nc1cccc(Cl)c1	2	0	3	41	-1	12
Cc1ccc2[nH]c(=O)c(CN(Cc3ccco3)C(=O)c3ccncc3)cc2c1	-6	-1	13	5	0	17
Cc1cc(C(=O)COC(=O)c2csc3c2CCCC3)c(C)n1C	0	0	2	2	-1	79*
Cc1ccc(S(=O)(=O)Cn2nnnc2CN2CCCC3(CCCCC3)C2)cc1	-1	0	-9	-9	0	15
CN(C)CCCN1c2ccccc2CCc2ccc(Cl)cc21	-1	8	5	·	10*	-16
O=S(=O)(NCc1ccc2c(c1)OCO2)c1cnc[nH]1	-3	-2	0	4	0	-12
